Measurements: ChEMBL document CHEMBL1136868, “Synthesis of phenylisothiourea derivatives as inhibitors of NO production in LPS activated macrophages” (Bioorg Med Chem Lett, 2009)
Activity calls are given as the source filed them. No cut-off for these calls is given here.

What was measured:
[1] = system: RAW264.7; experiment: Suppression of LPS-induced NF-kappaB p65 subunit translocation into nucleus in mouse RAW264.7 cells assessed as p65 protein level at 10 uM after 30 mins pretreated 30 mins before LPS challenge by Western blot; type: functional, cell-based
Procedure, shortened: (§1)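 Macrophages were pretreated with compound for 30 min, then given LPS (1 µg/mL) for a further 30 min. Nuclear extracts were immunoblotted for p65, with levels normalized to PARP as the loading control.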

[2] = system: RAW264.7; experiment: Inhibition of iNOS mRNA expression in LPS-stimulated mouse RAW264.7 cells at 10 uM after 6 hrs by RT-PCR; type: functional, cell-based
Procedure, shortened: (§2)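 RAW 264.7 cells (1.8 × 10⁶ per 60 mm dish) were stimulated 6 h with LPS (1 µg/mL) with or without compound. Total RNA was extracted and 2 µg was reverse transcribed with random hexamers. PCR ran 25 cycles (94 °C, 55 °C, 72 °C, 30 s each), and products were resolved on 2% agarose. iNOS was normalized to β-actin; mean ± SD of three densitometric analyses.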

[3] = system: RAW264.7; experiment: Cytotoxicity against mouse RAW264.7 cells; type: cell-based
[4] = system: RAW264.7; experiment: Antiinflammatory activity against LPS-stimulated mouse RAW264.7 cells assessed as inhibition of NO production at 20 uM after 20 hrs relative to control; type: functional; settings: RAW264.7, 20 h
Procedure, shortened: (§3)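 RAW 264.7 cells plated at 1 × 10⁵ cells/mL in 10% FBS–DMEM and grown 24 h, then moved to 1% FBS medium. Cells were stimulated with LPS (1 µg/mL) with or without compound for 20 h. Nitrite accumulated in supernatant was read by Griess reagent (10 min, room temperature, A570). Inhibition is relative to LPS control, n = 3; IC50 given as mean ± SD of three experiments.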

[5] = system: RAW264.7; experiment: Antiinflammatory activity against LPS-stimulated mouse RAW264.7 cells assessed as inhibition of NO production at 50 uM after 20 hrs relative to control; type: functional; settings: RAW264.7, 20 h; procedure, shortened: as §3
[6] = system: RAW264.7; experiment: Inhibition of iNOS protein expression in LPS-stimulated mouse RAW264.7 cells at 10 uM after 20 hrs by Western blot; type: functional, cell-based
Procedure, shortened: (§4)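 RAW 264.7 cells were exposed to compound for 20 h during LPS (1 µg/mL) activation, then washed and lysed. 20 µg lysate protein was run on 8% SDS-PAGE, blotted to PVDF and probed for iNOS and actin. iNOS band density was normalized to actin; mean ± SD of three independent densitometric analyses.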

[7] = system: RAW264.7; experiment: Antiinflammatory activity against LPS-stimulated mouse RAW264.7 cells assessed as inhibition of NO production at 5 uM after 20 hrs relative to control; type: functional; settings: RAW264.7, 20 h; procedure, shortened: as §3
[8] = system: RAW264.7; experiment: Antiinflammatory activity against LPS-stimulated mouse RAW264.7 cells assessed as inhibition of NO production after 20 hrs; type: functional, cell-based; settings: RAW264.7, 20 h; procedure, shortened: as §3
[9] = Peroxynitrite radical scavenging activity assessed as dihydrohodamine 123 product by cell free assay
Procedure, shortened: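 In a cell-free system, oxidation of dihydrorhodamine 123 by authentic peroxynitrite was monitored by fluorescence.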

[10] = system: RAW264.7; experiment: Inhibition of iNOS protein expression in LPS-stimulated mouse RAW264.7 cells at 5 uM after 20 hrs by Western blot; type: functional; settings: RAW264.7, 20 h; procedure, shortened: as §4
[11] = system: RAW264.7; experiment: Inhibition of iNOS mRNA expression in LPS-stimulated mouse RAW264.7 cells at 5 uM after 6 hrs by RT-PCR; type: functional, cell-based; procedure, shortened: as §2
[12] = system: RAW264.7; experiment: Suppression of LPS-induced NF-kappaB p65 subunit translocation into nucleus in mouse RAW264.7 cells assessed as p65 protein level at 5 uM after 30 mins pretreated 30 mins before LPS challenge by Western blot; type: functional, cell-based; procedure, shortened: as §1

Compound	inhibition at 20 µM [4] [%]	inhibition at 50 µM [5] [%]	further results
COc1cc(/C=C/C(=O)CC(=O)/C=C/c2ccc(O)c(OC)c2)ccc1O [CURCUMIN]			Activity [1]: Active; inhibition [2]: Active; Activity [3]: Non-toxic
CCNC(=S)Nc1ccc(-c2ccccc2)cc1	< 10	23	
CCN/C(=N/c1ccc(C)cc1)SC(C)C	< 10	14	
CCN/C(=N/c1ccc(-c2ccccc2)cc1)SC(C)C	85	96	iNOS protein expression inhibition [6]: Active; inhibition at 5 µM [7]: 13%; IC50 [8]: 11.2 µM; Activity [1]: Active; Activity [3]: Non-toxic
CCCc1ccc(NC(=S)NCC)cc1	< 10	23	
CS/C(N)=N\c1ccc(OCCn2c3ccccc3c3ccccc32)cc1	22	24	
CC(C)S/C(N)=N\c1ccc(OCCn2c3ccccc3c3ccccc32)cc1	22	30	
CCNC(=S)Nc1ccc(Cl)cc1	< 10	11	
CCN/C(=N/c1ccc(Cl)cc1)SC(C)C	< 10	62	
CCCc1ccc(/N=C(/NCC)SC(C)C)cc1	< 10	71	
CCNC(=S)Nc1ccc(O)cc1	< 10	20	
CCN/C(=N/c1ccc(OCCn2c3ccccc3c3ccccc32)cc1)SCc1ccc(C(=O)O)cc1	90	100	iNOS protein expression inhibition [6]: Active; inhibition at 5 µM [7]: 39%; IC50 [8]: 5.3 µM; SC50 [9]: 14 µM; Activity [1]: Active; Activity [3]: Non-toxic
CCN/C(=N/c1ccc(OCCn2c3ccccc3c3ccccc32)cc1)SCc1ccccc1	31	33	
CCN/C(=N/c1ccc(OCCn2c3ccccc3c3ccccc32)cc1)SCc1ccc(F)cc1	36	40	
CCN/C(=N/c1ccc(OCCn2c3ccccc3c3ccccc32)cc1)SC(C)C	48		iNOS protein expression inhibition [6]: Active; IC50 [8]: 1.3 µM; inhibition at 5 µM [10]: 79%; Activity [1]: Active; Activity [3]: Non-toxic; inhibition [11]: Active; Activity [12]: Active
CCNC(=S)Nc1ccc(C)cc1	< 10	14	
CCN/C(=N/c1ccc(OCCn2c3ccccc3c3ccccc32)cc1)SCc1ccc(C(=O)OC)cc1	14	17	
CCNC(=S)Nc1ccc(OCC)cc1	< 10	12	
CCS/C(N)=N\c1ccc(OCCn2c3ccccc3c3ccccc32)cc1	32	64	
CCN/C(=N/c1ccc(OCC)cc1)SC(C)C	< 10	22	
CCN/C(=N/c1ccc(OCCn2c3ccccc3c3ccccc32)cc1)SC	99	100	iNOS protein expression inhibition [6]: Active; IC50 [8]: 2.9 µM; Activity [1]: Active; Activity [3]: Non-toxic
